Screens deposited in PubChem BioAssay by Broad Institute.
Xi reactivation = X-chromosome reactivation activator. 0.055% of 360,000 active. XiGFP mouse fibroblasts, % GFP-positive cells imaging, 3 d; cells co-treated with 5-aza-dC sensitizer; scaled so ellipticine positive control = 100%. activation, % at 7.58 µM;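 active means mean normalized replicate activation at least 10% and every replicate at or above 10%; inconclusive means only one of the two criteria met; inactive means mean below 10% and not all replicates reach 10%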
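Assay system – SV40-immortalized XiGFP fibroblast cells, line 68-5-11 · Buffer or medium – DMEM supplemented with 5-aza-dC as sensitizing agent · Dosing – one concentration, pinned · Benchmarks – positive control ellipticine, 6 µM final · Times – 3 days compound exposure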
SIRT5 block = sirtuin-5 (human) deacylase inhibition; Q9NXA8; Purified SirT5, succinyl-peptide AMC, trypsin-coupled fluorescence; inhibition, % at 15 µM; 1.1% of 330,000 active; in the data active means inhibition above about 15%; inconclusive means no clear call, values can overlap the other calls
Target sequence (Q9NXA8 whole entry, looked up): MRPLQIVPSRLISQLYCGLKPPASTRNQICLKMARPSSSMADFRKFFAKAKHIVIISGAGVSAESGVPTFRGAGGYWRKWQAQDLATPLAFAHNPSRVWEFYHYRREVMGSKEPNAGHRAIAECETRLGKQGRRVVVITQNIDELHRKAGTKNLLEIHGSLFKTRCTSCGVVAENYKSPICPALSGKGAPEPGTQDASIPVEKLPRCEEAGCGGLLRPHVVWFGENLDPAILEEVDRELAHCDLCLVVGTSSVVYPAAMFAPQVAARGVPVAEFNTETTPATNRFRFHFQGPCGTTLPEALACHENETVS
FGF22 binding = shifts melting point of recombinant human FGF22; Q9HCT0; recombinant FGF22 thermal shift, SYPRO orange fluorescence; percent of sucrose octasulfate shift, DMSO zero; activity (Tm shift, normalised), % at 9.99 µM; 1.5% of 340,000 active;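 active means mean Tm shift, scaled 0 neutral to 100 positive control, at about 1.3% or above, every replicate too, limit read from the data; inconclusive means no clear call, values can overlap the other calls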
Target sequence (Q9HCT0 whole entry, looked up): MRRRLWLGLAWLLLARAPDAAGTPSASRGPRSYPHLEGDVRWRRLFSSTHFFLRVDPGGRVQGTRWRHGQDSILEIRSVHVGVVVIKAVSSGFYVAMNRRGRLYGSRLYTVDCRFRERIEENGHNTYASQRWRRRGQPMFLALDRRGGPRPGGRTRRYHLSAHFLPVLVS
FN deposit inh = fibronectin deposition inhibition | AH1F fibroblasts, Alexa488-fibronectin deposition fluorescence, overnight | inhibition, % at 12.6 µM | 0.086% of 350,000 active | AID 743247;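 active means mean inhibition across replicates of 30% or more, regardless of how many single replicates reach that level; inconclusive means mean under 30% yet at least half of replicates reach 30%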
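Material – AH1F fibroblast monolayer, labelled fibronectin deposition · Reagent – labelled fibronectin 24 nM · Timing – 1 h adhesion, overnight exposure · Measured by – fluorescence at 485 nm excitation, 525 nm emission · Read-out – inhibition of fibronectin deposition signal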
DENV2 CPE = inhibitors of DENV2 cytopathic effect; DENV2-infected cells, cytopathic effect rescue, plate reader; CPE inhibition, % at 9.99 µM; 1.7% of 350,000 active; AID 651640; in the data active means CPE inhibition above about 20%, passing the limit was not always enough; inconclusive means no clear call, values can overlap the other calls; tested in BHK-21 cells
ARNT TACC3 PPI = disrupts binding between human ARNT and TACC3; 0.66% of 390,000 active; inhibition, % at 9.99 µM; Q9Y6A5; AlphaScreen His-ARNT PAS-B/GST-TACC3 binding, luminescence; TACC3 fragment carries E629A point mutation;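 active means mean inhibition of replicates at least 50% and at least half of replicates each reaching 50%; inconclusive means half or more replicates reach 50% but mean below 50%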
Hits are given with their value; - = inactive; ? = inconclusive; . = no result shown; ! = not active in a repeat. This is a sample that favours compounds with a hit; in the whole collection about 3.8% have one here.

SMILES | Xi reactivation | SIRT5 block | FGF22 binding | FN deposit inh | DENV2 CPE | ARNT TACC3 PPI
O=C(NCc1ccccn1)Nc1cccc(Cl)c1 | . | - | - | . | . | -
CC(=O)N(c1nc(/C=C\C(=O)O)cs1)c1ccccc1F | - | 17 | - | - | ? | -
N[C@H]1CC[C@H](CCn2cc(-c3cccc(F)c3)nn2)O[C@@H]1CO | - | - | - | - | - | -
O=C(NCC(c1ccco1)N1CCN(c2ccccc2F)CC1)C(=O)NC1CCCCC1 (configuration not stated) | - | - | - | - | - | -
Cc1nc(N)nc(N)c1-c1ccc(Cl)c(Cl)c1 | - | . | - | . | - | -
CC(C)NC(=O)N1C2CN(Cc3ccc(F)cc3)CC1C2c1ccc(Br)cc1 (configuration not stated) | - | . | . | - | . | .
CC(C)NC(=O)N[C@@H]1CC[C@H](CC(=O)NCc2ccc(Oc3ccccc3)cc2)O[C@@H]1CO | - | - | - | - | - | -
C[C@@H]1CCCCO[C@H](CN(C)C(=O)Nc2ccc(C(F)(F)F)cc2)[C@H](C)CN([C@@H](C)CO)C(=O)c2cc(NC(=O)Nc3ccc4c(c3)OCO4)ccc2O1 | - | 15.2 | - | - | - | -
CCOC(=O)Nc1ccc(N2CCOCC2)c(S(=O)(=O)N2CCOCC2)c1 | - | - | - | - | 26.2 | -
Cc1cccc(-c2ccc(C3[C@H]4CNC[C@@H]3N4C(=O)Nc3ccc(F)cc3)cc2)c1 (some centres not stated) | - | - | - | - | 27.8! | .
COCCNC(=O)C[C@H]1CC[C@H]2[C@H](COc3ccc(NC(=O)c4cc(C)on4)cc3C(=O)N2C)O1 | - | - | - | - | - | -
COc1ccc2c3c(n(C)c2c1)[C@@H](CO)N(C(=O)C1CCCCC1)CC31CN(C(=O)c2ccncc2)C1 | - | . | . | . | . | .
C[C@@H]1CN([C@@H](C)CO)C(=O)c2cc(NS(=O)(=O)c3ccccc3)ccc2O[C@@H](C)CCCCO[C@@H]1CN(C)Cc1ccncc1 | - | - | - | - | 48.9 | -
O=C(NCc1ccc(Cl)nc1)c1ccc2sc([C@@H]3O[C@H](CO)[C@H](O)[C@H](O)[C@H]3O)nc2c1 | - | 17 | - | - | - | .
Cc1noc(C)c1NC(=O)Nc1ccc2c(c1)C(=O)N([C@@H](C)CO)C[C@H](C)[C@H](CN(C)CC1CCCCC1)OCCCC[C@H](C)O2 | - | - | - | . | - | -
CC(=O)N(C)C[C@@H]1Oc2cc(Br)ccc2S(=O)(=O)N([C@H](C)CO)C[C@@H]1C | - | - | - | - | 36.2! | -
O=C(N/N=C/C=C/c1ccccc1)c1cccs1 | - | - | 43 | - | - | -
C[C@@H]1CCCCO[C@@H](CN(C)S(=O)(=O)c2ccc(F)cc2)[C@H](C)CN([C@@H](C)CO)C(=O)c2cc(NC(=O)Nc3ccc4c(c3)OCO4)ccc2O1 | - | 20.7 | - | - | - | -
Oc1ccc(/C=N/Nc2nccnc2Cl)c(O)c1 | . | . | . | - | . | -
O=C1CC(c2cccc(F)c2)c2c(c3ccccc3[nH]c2=O)O1 (configuration not stated) | - | - | 43 | - | - | -
O=S1(=O)CC(N2CCN(CCO)CC2)CN1Cc1cn(Cc2cccc(C(F)(F)F)c2)nn1 (configuration not stated) | - | 23 | - | - | - | .
CCOC(=O)C1=C(C)NC(=S)NC1/C=C/c1ccccc1 (configuration not stated) | 36.3 | . | . | - | . | -
COCCNC(=O)C1CCC(CNS(=O)(=O)c2ccc(F)cc2)CC1 (configuration not stated) | - | - | - | - | 34 | -
CO[C@H]1CN(C)C(=O)c2cc(NC(=O)Nc3ccc(Cl)cc3)ccc2OC[C@H](C)N(C)C[C@@H]1C | - | - | . | - | 50 | -
C[C@H](CO)N1C[C@H](C)[C@H](CN(C)S(=O)(=O)c2cccs2)Oc2c(NC(=O)Nc3ccc(C(F)(F)F)cc3)cccc2C1=O | - | - | - | . | ? | -
SMILES | Xi reactivation | SIRT5 block | FGF22 binding | FN deposit inh | DENV2 CPE | ARNT TACC3 PPI
CN1C(=O)c2cc(NC(=O)c3ccc(F)c(F)c3)ccc2OC[C@@H]2O[C@H](CC(=O)N[C@@H]3CCN(Cc4ccccc4)C3)CC[C@H]21 | - | - | - | - | - | -
C/C=C/c1ccc2c(c1)O[C@@H](CN(C)Cc1ccccc1)[C@@H](C)CN([C@H](C)CO)S2(=O)=O | - | - | - | - | ? | -
CCCC(=O)Nc1ccc2c(c1)C(=O)N(C)[C@H]1CC[C@@H](CC(=O)N3CCc4ccccc4C3)O[C@@H]1CO2 | - | . | - | - | - | -
Cc1nn(C)cc1C(C(=O)NC1CCCCC1)N(CCc1ccccc1)C(=O)c1cnccn1 (configuration not stated) | - | - | 43 | - | - | .
COc1cc2c(cc1OC)-c1cc(NC3CCCCC3)nc(=O)n1CC2 | . | . | . | . | . | 46.2
O=C(NCC(F)(F)F)[C@@H]1[C@@H](CO)[C@@H]2Cn3c(cccc3=O)[C@H]1N2CC1CCCCC1 | - | - | - | . | - | -
[N-]=[N+]=NCCCNC(=O)Nc1ccccc1 | . | - | - | . | - | .
C[C@@H]1CN([C@H](C)CO)C(=O)Cc2cc(NC(=O)Nc3cccc4ccccc34)ccc2O[C@@H]1CN(C)S(=O)(=O)c1ccc(Cl)cc1 | - | - | - | - | - | .
CCSc1nc2ccccc2c(=O)n1Cc1ccc(F)cc1 | - | - | 43.6 | - | - | -
CN(C)C(=O)c1ccc(-c2ccc([C@@H]3[C@H]4CN(C(=O)C5CCC5)CC(=O)N4[C@H]3CO)cc2)cc1 | - | - | . | - | - | .
Cc1ccc(S(=O)(=O)Nc2ccc3c(c2)C(=O)N([C@@H](C)CO)C[C@H](C)[C@H](CN(C)C)OCCCC[C@H](C)O3)cc1 | - | . | . | - | . | .
CO[C@H]1CN(C)C(=O)c2ccc(NC(=O)Nc3ccc(Cl)c(Cl)c3)cc2OC[C@H](C)NC[C@H]1C | - | 100 | - | - | - | -
CC(C)c1ccc(NC(=O)c2snc3ccc(Cl)cc23)cc1 | - | - | 44.3 | - | - | -
CC(=O)c1ccc(NC(=O)c2ccc(NC(=O)CCS(=O)(=O)c3cccs3)cc2)cc1 | - | - | - | - | . | -
C[C@@H]1CN([C@@H](C)CO)C(=O)c2cccc(NC(=O)C3CC3)c2O[C@@H]1CN(C)Cc1ccc(C(=O)Nc2ccccc2N)cc1 | - | 17 | - | . | - | -
Cc1ccc(S(=O)(=O)Nc2ccc3c(c2)C(=O)N([C@@H](C)CO)C[C@@H](C)[C@@H](CN(C)C(=O)Nc2ccc(C(F)(F)F)cc2)OCCCC[C@H](C)O3)cc1 | - | - | - | - | - | -
COc1cc2c(cc1OC)-c1cc(NC3CC3)nc(=O)n1CC2 | . | . | . | . | . | 53.1
C/C=C/c1ccc([C@@H]2[C@H]3CN(S(=O)(=O)c4ccc(F)cc4)CCCCN3[C@H]2CO)cc1 | - | 15.6 | - | . | - | -
O=C(C[C@@H]1CC[C@@H](NC(=O)Nc2cc(F)ccc2F)[C@H](CO)O1)Nc1ccccc1 | - | - | - | . | - | -
COC(=O)[C@H]1[C@H](CO)[C@H]2Cn3c(ccc(-c4cccc(F)c4)c3=O)[C@H]2N1CC1CC1 | - | - | - | . | - | -
COc1ccc(CCN2CCC(CN3C(=S)NC[C@@H]3Cc3ccccc3)CC2)cc1OC | - | - | - | - | 93 | .
